{"data": "Results from different studies", "observed": "cell growth or viability", "note": "Lines come from different studies, so protocols differ."}
{"Compound": "CC/C(=C(\\c1ccccc1)c1ccc(OCCN(C)C)cc1)c1ccccc1", "cell line": "HEK293", "assay": "resazurin", "setting": "20 h", "CC50": "9 µg/mL"}
{"Compound": "N=C(N)c1ccc(OCCCCCOc2ccc(C(=N)N)cc2)cc1", "cell line": "HEK293", "assay": "MTT", "setting": "24 h", "CC50": "82.9 µM"}
{"Compound": "O=P(O)(O)c1cc2c(O)c(c1)Cc1cc(P(=O)(O)O)cc(c1O)Cc1cc(P(=O)(O)O)cc(c1O)Cc1cc(P(=O)(O)O)cc(c1O)Cc1cc(P(=O)(O)O)cc(c1O)Cc1cc(P(=O)(O)O)cc(c1O)Cc1cc(P(=O)(O)O)cc(c1O)Cc1cc(P(=O)(O)O)cc(c1O)C2", "cell line": "HEK293", "assay": "ATP luminescence", "setting": "24 h", "CC50": "747 µM"}
{"Compound": "Cc1nc(C(CN)NC(=O)C(=O)Nc2ccc3c(c2)OCO3)sc1CO (centres unmarked)", "cell line": "MT2", "assay": "MTS", "setting": "96 h", "CC50": "≥ 650 µM"}
{"Compound": "CC(C)c1cccc(=O)c(O)c1", "cell line": "HepDES19", "assay": "MTS", "setting": "72 h", "CC50": "66.4 µM"}
{"Compound": "O[C@@H](c1cc(C(F)(F)F)nc2c(C(F)(F)F)cccc12)[C@H]1CCCCN1", "cell line": "HEK293", "assay": "MTT", "setting": "24 h", "CC50": "8.84 µM"}
{"Compound": "CC[C@H](C)[C@H](NC(=O)OCC1c2ccccc2-c2ccccc21)C(=O)Sc1cccccc1=O", "cell line": "HepDES19", "assay": "MTS", "setting": "72 h", "CC50": "42.6 µM"}
{"Compound": "N#Cc1cc(Cl)cc(Oc2ccc(Cl)cc2OCCn2cc(Cl)c(=O)[nH]c2=O)c1", "cell line": "MT2", "CC50": "31 µM"}
{"Compound": "COC(=O)N[C@H](C(=O)N1CCC[C@H]1c1nc(-c2ccc(-c3ccc(-c4c[nH]c([C@@H]5CCCN5C(=O)[C@@H](NC(=O)OC)C(C)C)n4)cc3)cc2)c[nH]1)C(C)C", "cell line": "MT2", "setting": "5 days", "CC50": "90 µM"}
{"Compound": "NCCN(C(=O)c1ccc(Cl)cc1Cl)c1ccc(OCc2ccc(Cl)cc2)cc1", "cell line": "HEK293", "assay": "MTT", "setting": "24 h", "CC50": "7.96 µM"}
{"Compound": "C=C(C)c1ccccc(=O)c1O", "cell line": "HepDES19", "assay": "MTS", "setting": "72 h", "CC50": "53.5 µM"}
{"Compound": "CC1c2cc(c(O)c(O)c2O)C(C)c2cc(c(O)c(O)c2O)C(C)c2cc(c(O)c(O)c2O)C(C)c2cc1c(O)c(O)c2O (centres unmarked)", "cell line": "HEK293", "assay": "MTT", "setting": "24 h", "CC50": "402 µM"}
{"Compound": "O=c1cccccc1Sc1cccccc1=O", "cell line": "HepDES19", "assay": "MTS", "setting": "72 h", "CC50": "20.8 µM"}
{"Compound": "CCOc1ccc(-c2nc(CNCCc3ccc(F)cc3)cs2)cc1", "cell line": "HEK293", "assay": "MTT", "setting": "24 h", "CC50": "39 µM"}
